Experimental findings from ChEMBL document CHEMBL1141864, “Structure-activity relationships in 1,4-benzodioxan-related compounds. 8.(1) {2-[2-(4-chlorobenzyloxy)phenoxy]ethyl}-[2-(2,6-dimethoxyphenoxy)ethyl]amine (clopenphendioxan) as a tool to highlight the involvement of alpha1D- and alpha1B-adrenoreceptor subtypes in the regulation of human PC-3 …” (J Med Chem, 2005) are described below.

Test [1] has as its target T1, Alpha-1A adrenergic receptor (Homo sapiens, UniProt P35348).
T1 sequence (P35348 whole entry): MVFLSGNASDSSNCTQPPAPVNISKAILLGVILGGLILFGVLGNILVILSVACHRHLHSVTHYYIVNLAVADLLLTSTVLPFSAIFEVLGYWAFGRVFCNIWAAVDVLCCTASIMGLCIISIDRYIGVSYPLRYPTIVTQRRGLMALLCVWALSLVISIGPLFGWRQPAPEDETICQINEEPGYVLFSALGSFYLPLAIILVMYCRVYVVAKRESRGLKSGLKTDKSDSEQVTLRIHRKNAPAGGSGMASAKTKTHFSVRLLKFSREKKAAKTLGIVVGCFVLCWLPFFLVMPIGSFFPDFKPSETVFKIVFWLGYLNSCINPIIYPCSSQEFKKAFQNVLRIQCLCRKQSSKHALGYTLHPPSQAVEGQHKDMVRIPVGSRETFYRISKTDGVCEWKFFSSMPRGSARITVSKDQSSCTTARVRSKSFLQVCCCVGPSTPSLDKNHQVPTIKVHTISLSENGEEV
As to the kind of experiment: Displacement of [3H]prazosin from cloned human ADRA1A expressed in CHO cells. Format: cell-based.

Test [2] deals with T2, Alpha-1D adrenergic receptor (Rattus norvegicus) (UniProt P23944).
T2 sequence (whole entry): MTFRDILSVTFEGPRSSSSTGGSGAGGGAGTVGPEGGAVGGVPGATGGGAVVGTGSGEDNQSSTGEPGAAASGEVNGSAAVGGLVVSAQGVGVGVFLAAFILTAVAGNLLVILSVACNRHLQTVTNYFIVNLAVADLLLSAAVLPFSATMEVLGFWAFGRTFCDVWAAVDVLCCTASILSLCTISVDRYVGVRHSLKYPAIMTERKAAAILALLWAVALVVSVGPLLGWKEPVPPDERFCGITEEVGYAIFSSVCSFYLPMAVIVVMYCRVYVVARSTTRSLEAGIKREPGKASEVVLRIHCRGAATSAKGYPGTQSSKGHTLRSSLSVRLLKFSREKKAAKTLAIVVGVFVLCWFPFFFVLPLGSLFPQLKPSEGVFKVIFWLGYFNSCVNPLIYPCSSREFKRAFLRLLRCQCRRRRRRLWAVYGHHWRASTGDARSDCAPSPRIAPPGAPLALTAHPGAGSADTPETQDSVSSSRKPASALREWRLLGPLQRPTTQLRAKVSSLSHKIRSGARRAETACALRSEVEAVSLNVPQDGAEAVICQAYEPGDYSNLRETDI
As to the kind of experiment: ADRA1D blocking activity assessed by antagonism of (-)-NE induced contractions on isolated rat thoracic aorta. The test is classed as functional, tissue-based. In short, it runs like this: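 Isolated rat tissue: each antagonist concentration tested four times over 0.01–1 μM; pK_B calculated by van Rossum method from shifts of (-)-noradrenaline contraction curves (vas deferens, α1A; thoracic aorta, α1D) or (-)-phenylephrine contraction curves (spleen, α1B).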

The target in test [3] is T3, 5-hydroxytryptamine receptor 1A (Homo sapiens) (UniProt P08908).
T3 sequence (whole entry): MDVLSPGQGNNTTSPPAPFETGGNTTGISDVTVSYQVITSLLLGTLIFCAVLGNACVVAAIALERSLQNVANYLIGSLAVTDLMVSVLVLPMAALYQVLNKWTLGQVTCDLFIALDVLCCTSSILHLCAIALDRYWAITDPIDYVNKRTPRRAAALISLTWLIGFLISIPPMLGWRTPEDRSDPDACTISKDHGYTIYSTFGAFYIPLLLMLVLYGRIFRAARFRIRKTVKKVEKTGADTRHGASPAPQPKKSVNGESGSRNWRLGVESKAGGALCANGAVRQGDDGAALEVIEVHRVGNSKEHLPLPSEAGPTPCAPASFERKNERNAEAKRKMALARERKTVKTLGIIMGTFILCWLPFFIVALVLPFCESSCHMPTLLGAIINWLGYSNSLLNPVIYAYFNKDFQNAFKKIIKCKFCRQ
As to the kind of experiment: Agonist efficacy towards cloned human 5HT1A receptor by [35SGTP]gammaS binding in HeLa cells. Format: cell-based.

Test [4] addresses T3, 5-hydroxytryptamine receptor 1A (Homo sapiens). As to the kind of experiment: Maximum response towards cloned human 5HT1A receptor.
Test [5] relates to PC-3. As to the kind of experiment: Cytotoxic activity on human PC3 prostate cancer cells by SRB assay. Format: functional. Particulars: for GI50 / TGI / LC50 (50% lethal concentration): Homo sapiens, PC-3. Put shortly: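 NCI-protocol SRB assay on PC-3 cells grown in DMEM/10% FBS/2 mM glutamine. Seeded 24 h, then compounds in medium for 48 h at 37 °C, 5% CO2, in quadruplicate. A time-zero plate was read. Cells TCA-fixed, stained with 0.4% SRB, absorbance at 520 nm. GI50, TGI and LC50 interpolated from % growth versus log concentration.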

In test [6] the test system is PC-3. The test can be described thus: Inhibition of NE-induced increase of PC3 cell proliferation using ELISA BrdU. The test is classed as functional, cell-based. Particulars: Homo sapiens. In short, it runs like this:
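PC-3 cells (7×10^4/well) plated 24 h, then given noradrenaline (0–50 μM) alone or with antagonist (1 μM, or 0.5 μM for one compound) for 16 h. BrdU added for the last 4 h and read by colorimetric ELISA as % growth; mean ± SD of three experiments.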

Activity calls are given as the source filed them. The calls are words filed in the database; no cut-off is given here. Where only a bound is given, the exact number is not on record here.

With `COc1cccc(OC)c1OCCNCCOc1ccccc1OCc1cccc([N+](=O)[O-])c1`, the Ki in test [1] is 0.000316 µM. The pKb in test [2] was 9.28. The same compound yielded a pD2 in test [3] of 7.16. Moreover, the %max in test [4] was 44.4%. Besides, in test [5], the Activity is reported as under 50%, the GI50 turned out to be 13.2 µM and net growth stopped (TGI) at 38.9 µM.

For the compound `COc1cccc(OC)c1OCCNCCOc1ccccc1OCc1ccc(Cl)cc1` [CLOPENPHENDIOXAN], the outcome in test [6] was Active. This compound also had a Ki in test [1] of 0.000251 µM. The compound also came in with a pKb in test [2] of 9.11. The compound also came in with a pD2 in test [3] of 6.98. The same compound came in with a %max in test [4] of 60%. In test [5], this compound came in with a GI50 of 2.4 µM, an LC50 (50% lethal concentration) of 52.5 µM and a TGI of 14.5 µM.

For `COc1cccc(COc2ccccc2OCCNCCOc2c(OC)cccc2OC)c1`, in test [1], the affinity, expressed as Ki, was 0.002 µM. In test [2], this compound came in with a pKb of 9.12. In test [5], halving of growth (GI50) required 2.5 µM, the LC50 (50% lethal concentration) amounted to 61.7 µM and total growth inhibition (TGI) required 15.1 µM.

`COc1cccc(OC)c1OCCNCCOc1ccccc1OCc1ccc([N+](=O)[O-])cc1`: the Ki in test [1] was 0.00126 µM. The compound further registered a pKb in test [2] of 9.41. In test [3], this compound had a pD2 of 6.15. This compound displayed a %max in test [4] of 79.1%. Besides, in test [5], the Activity is under 50%, it took 12 µM to inhibit growth by half (GI50) and the TGI is 43.6 µM.

In test [1], `COc1cccc(OC)c1OCCNCCOc1ccccc1OCc1cccc(C)c1` gave a Ki of 0.000398 µM. In test [2], the pKb was found to be 8.85. Further, in test [5], it took 12 µM to inhibit growth by half (GI50), the LC50 (50% lethal concentration) amounted to 87.1 µM and total growth inhibition (TGI) required 32.3 µM.

`COc1cccc(OC)c1OCCNCCOc1ccccc1OCc1ccccc1Cl`: affinity in test [1] was put at a Ki of 0.00141 µM. Further, the pKb in test [2] is 8.59. Moreover, the pD2 in test [3] came out at 7.31. The compound also returned a %max in test [4] of 74.4%. Moreover, in test [5], it took 5.4 µM to inhibit growth by half (GI50), the LC50 (50% lethal concentration) worked out at 58.9 µM and total growth inhibition (TGI) required 17.8 µM.

`COc1ccccc1COc1ccccc1OCCNCCOc1c(OC)cccc1OC` gave a Ki in test [1] of 0.002 µM. The same compound returned a pKb in test [2] of 8.86. Besides, in test [5], the GI50 is 8.9 µM, the LC50 (50% lethal concentration) is 100 µM and net growth stopped (TGI) at 30.2 µM.

As for `COc1ccc(COc2ccccc2OCCNCCOc2c(OC)cccc2OC)cc1`, in test [1], the Ki was 0.002 µM. The same compound registered a negative logarithm of the Kb (pKb) in test [2] of 9.21. In addition, the pD2 in test [3] came out at 7.92. Also, the %max in test [4] came to 21.6%. In test [5], this compound registered an Activity of under 50%, a GI50 of 8.5 µM and a total growth inhibition concentration (TGI) of 34.7 µM.

For the compound `COc1cccc(OC)c1OCCNCCOc1ccccc1OCc1ccccc1C`, the Ki in test [1] is 0.00158 µM. Also, in test [2], the pKb came to 8.64. In test [3], this compound gave a pD2 of 6.96. In addition, in test [4], the %max stood at 75.6%. In test [5], this compound yielded an Activity of under 50%, a GI50 of 11.5 µM and a TGI of 33.9 µM.

In the case of `COc1cccc(OC)c1OCCNCCOc1ccccc1OCc1ccc(C)cc1`, the affinity in test [1] corresponds to a Ki of 0.002 µM. This compound also registered a pKb in test [2] of 9.12. In test [5], halving of growth (GI50) required 7.8 µM, the LC50 (50% lethal concentration) was 61.7 µM and the TGI stood at 27.5 µM.

With `COc1cccc(OC)c1OCCNCCOc1ccccc1OCc1ccccc1[N+](=O)[O-]`, in test [1], the Ki is 0.00794 µM. The compound further had a pKb in test [2] of 8.95. In test [5], growth was halved (GI50) at 13.2 µM, the LC50 (50% lethal concentration) was 95.5 µM and the TGI was 34.7 µM.

On to `COc1cccc(OC)c1OCCNCCOc1ccccc1OCc1cccc(Cl)c1`, for which affinity in test [1] was put at a Ki of 0.000251 µM. In test [2], this compound returned a pKb of 8.72. Further, in test [3], the pD2 is 7.15. This compound registered a %max in test [4] of 67.1%. In test [5], this compound came in with a GI50 of 5.9 µM, an LC50 (50% lethal concentration) of 58.9 µM and a TGI of 20.4 µM.

With `COc1cccc(OC)c1OCCNCCOc1ccccc1OCc1ccccc1`, the outcome in test [6] was Active. The affinity in test [1], expressed as Ki, was 0.000468 µM. In test [2], the pKb stood at 9.37. The pD2 in test [3] turned out to be 7.11. In test [4], this compound registered a %max of 45.7%. In test [5], this compound displayed a GI50 of 26.9 µM, an LC50 (50% lethal concentration) of 193 µM and a TGI of 76.9 µM.
